Results published in PubChem BioAssay.
Calls of active or inactive are those of the source.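 How the source made its calls, unless noted: active means fluorescence slope after compound addition differing from the mean of all tested samples at 99.7% confidence, mostly higher but some lower; inactive means the rest.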

Columns and labels:
[1] = inhibitors of TNFa-induced NFkB p65 translocation, primary screen, imaging, HUVEC, MLSMR starter and 10KST1 sets (AID 438;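 active means inhibition above 20% together with a positive visual image hit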;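 further: compound added about 3h40 before a 20 min TNFalpha stimulation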;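 on inhibition: signal is the nuclear over cytoplasmic p65 intensity ratio per well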); conditions: HUVEC TNFa-induced p65 nuclear translocation; cell count: measured here: nuclei count (cytotoxicity indicator), at 2.08 µM; inhibition: at 2 µM, stronger effect = higher value, 0% TNFa-plus-vehicle, 100% no-TNFa wells
[2] = endothelial E-selectin expression blockers – imaging, HUVEC, immunofluorescence, MLSMR starter and 10KST1 sets, primary screen (AID 487;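 active means visually confirmed hit in the image check and inhibition above 20%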;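 on inhibition: signal is fraction of cell area covered by stained E-selectin grains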;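 on nuclei count: 100% = median nuclei count of all wells on the same plate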); conditions: HUVEC TNFalpha-induced E-selectin immunofluorescence imaging, at 2 µM; inhibition: stronger effect = higher value; nuclei count: measured here: cell number, toxicity
[3] = Primary imaging screen for DUSP6 inhibitors that restore phospho-Erk in transfected HeLa cells, chemical complementation (AID 609;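 active means compounds giving at least 50% inhibition in the cell-based MKP-3 phosphatase rescue imaging test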;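 on inhibition: phospho-Erk level distribution per well compared with pooled transfected vehicle control wells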); conditions: HeLa MKP-3 transfected, phospho-Erk imaging KS statistic, at 10 µM, cells stimulated with TPA for 15 min
[4] = target: Dual specificity protein phosphatase 6 (Homo sapiens) (UniProt Q16828); test: as above; conditions: HeLa MKP-3 transfected, phospho-Erk imaging KS statistic; at 10 µM; stronger effect = higher value; cells stimulated with TPA for 15 min
[5] = target: Voltage-gated potassium channel subunit beta-2 (Rattus norvegicus) (UniProt P62483); test: inhibitors of rat Kvbeta2 reductase activity – biochemical, NADPH fluorescence, primary screen (AID 622;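 active means fluorescence slope higher than the sample average by over 3 SD, cut at about -0.22 in these data, passing the limit was not always enough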;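 further: slope of raw intensity against log time taken from 70 to 1610 s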); conditions: recombinant KvBeta, 4-cyanobenzaldehyde reduction, at 10 µM, stronger effect = higher value
[6] = target: Voltage-gated potassium channel subunit beta-2 (Rattus norvegicus) (UniProt P62483); test: enhancers of rat Kvbeta2 NADPH turnover – biochemical, NADPH fluorescence, primary screen (AID 623;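 active means NADPH fluorescence slope more negative than the mean of all samples by about 3 SD, 99.7% confidence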;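 further: fluorescence intensity change per second fitted from 20 to 320 s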); conditions: Recombinant KvBeta, NADPH fluorescence decrease slope, 10 min; at 10 µM; stronger effect = lower value
[7] = target: Muscarinic acetylcholine receptor M4 (Homo sapiens) (UniProt P08173); test: M4-linked GIRK flux change, two-sided – cell-based, HEK293 M4/GIRK, thallium flux, BTC-AM, M4 allosteric agonist project, primary screen (AID 625); conditions: at 10 µM, actives lie on both sides;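 further: thallium influx through GIRK channels coupled to M4 in HEK293 cells with BTC-AM dye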
How it was run: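 Material – HEK293 cells with M4 receptor and GIRK channels · Buffer or medium – pH 7.3 thallium assay buffer · Doses – one dose, 10 µM final · Timing – cells overnight at 37 °C, BTC-AM loading 1 h, reads 2 min total · Measured by – kinetic fluorescence with BTC-AM dye · Controls – carbachol and DMSO controls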

[8] = inhibitors of larval lipid processing in zebrafish, primary screen, whole organism, PED6 fluorescence, gall bladder and intestine (AID 686;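 active means a full or partial loss of lipid-probe fluorescence in the fish gall bladder, intestine or both, judged by eye; inactive means no fluorescence loss, or compound toxic to the fish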;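 further: larvae 5 to 7 days old with five fish per well; signal comes from phospholipase A2 cleavage of quenched PED6 carried via bile; overnight exposure to compound and PED6 before scoring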); conditions: Zebrafish larvae PED6 lipid processing, fluorescence scoring; screened at 20 µM (by protocol)
How it was run: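 system = live zebrafish larvae aged 5-7 days, whole organism | probe or stimulus = ingested quenched lipid PED6 at 100 nM | doses = 20 µM single dose | timing = overnight exposure | detection = fluorescence microscopy with visual scoring of gall bladder and intestine | read-out = visual per-well fluorescence inhibition score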

[9] = loss of swimming-algae plug formation – whole organism, Chlamydomonas reinhardtii, WT vs cilia-less mutant, absorbance, 96-well, primary screen (AID 463189;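 active means inhibition at or above 50% relative to wild type and mutant plate controls; inactive means inhibition below 50%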;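 further: 0% = wild type cc124 cells in DMSO and 100% = ciliumless bld1 mutant cells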); conditions: Chlamydomonas reinhardtii gravitaxis, OD600 absorbance, 2 days; at 10 µM; stronger effect = higher value
[10] = measured here: cell density z-score
[11] = measured here: nuclear c-Myc green intensity z-score
[12] = measured here: nuclear pErk red intensity z-score, stronger effect = higher value

Muscarinic acetylcholine receptor M4 (Homo sapiens), sequence (P08173 whole entry, looked up): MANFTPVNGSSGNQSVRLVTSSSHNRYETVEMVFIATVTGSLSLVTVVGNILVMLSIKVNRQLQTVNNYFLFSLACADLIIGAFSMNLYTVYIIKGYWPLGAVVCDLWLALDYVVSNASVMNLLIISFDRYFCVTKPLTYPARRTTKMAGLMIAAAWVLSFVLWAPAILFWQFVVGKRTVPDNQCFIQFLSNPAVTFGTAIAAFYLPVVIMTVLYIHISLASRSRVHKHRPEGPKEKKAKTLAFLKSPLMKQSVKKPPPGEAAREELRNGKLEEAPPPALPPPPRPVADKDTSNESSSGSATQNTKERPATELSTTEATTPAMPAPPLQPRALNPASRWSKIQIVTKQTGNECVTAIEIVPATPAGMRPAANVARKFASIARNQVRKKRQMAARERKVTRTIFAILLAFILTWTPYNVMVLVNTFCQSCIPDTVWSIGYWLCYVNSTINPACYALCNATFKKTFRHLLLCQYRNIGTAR
Voltage-gated potassium channel subunit beta-2 (Rattus norvegicus), sequence (P62483 whole entry, looked up): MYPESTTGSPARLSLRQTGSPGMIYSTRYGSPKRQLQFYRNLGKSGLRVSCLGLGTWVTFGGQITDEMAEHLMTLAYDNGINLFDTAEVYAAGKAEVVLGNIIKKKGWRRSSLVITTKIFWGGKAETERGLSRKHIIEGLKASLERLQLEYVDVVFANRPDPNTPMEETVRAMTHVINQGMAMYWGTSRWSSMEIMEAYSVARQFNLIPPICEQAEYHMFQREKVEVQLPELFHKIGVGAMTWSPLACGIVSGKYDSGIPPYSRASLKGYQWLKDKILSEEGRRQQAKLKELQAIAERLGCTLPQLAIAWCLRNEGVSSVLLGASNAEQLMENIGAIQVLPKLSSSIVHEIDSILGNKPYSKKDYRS
Dual specificity protein phosphatase 6 (Homo sapiens), sequence (Q16828 whole entry, looked up): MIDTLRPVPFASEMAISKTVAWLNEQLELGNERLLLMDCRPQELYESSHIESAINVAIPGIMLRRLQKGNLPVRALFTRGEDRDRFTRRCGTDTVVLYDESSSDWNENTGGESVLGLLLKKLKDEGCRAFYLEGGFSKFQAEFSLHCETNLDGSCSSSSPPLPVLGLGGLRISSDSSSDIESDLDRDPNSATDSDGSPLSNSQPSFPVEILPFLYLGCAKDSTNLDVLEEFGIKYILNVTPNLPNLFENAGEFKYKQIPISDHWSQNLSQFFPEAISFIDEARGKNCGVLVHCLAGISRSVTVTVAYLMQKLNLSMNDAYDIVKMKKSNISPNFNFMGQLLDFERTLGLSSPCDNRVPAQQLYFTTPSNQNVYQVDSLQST

Row | Compound | cell count [1] | inhibition [1] | inhibition [2] | nuclei count [2] [%] | z-score [3, 10] | z-score [3, 11] | z-score [3, 12] | inhibition [4] | fluorescence slope [5] | NADPH fluorescence slope [6] | fluorescence slope [7] | outcome [8] | inhibition [9]
1 | Cc1nn2cnc3sc4c(c3c2nc1=O)CCCC4 | 535 | -9.5% (inactive) | -186% (inactive) | 145 | 0.522 | -0.702 | -1.01 | 13.9% (inactive) | -0.364 (inactive) | -2.5e-05 (inactive) | 0.00519 (inactive) | inactive | 19.9% (inactive)
2 | CCOC(=O)c1[nH]c2ccc(OC)cc2c1NC(=O)CCN1CCCC(C)C1 (stereo unspecified) | 521 | -0.1% (inactive) | 9.9% (inactive) | 100 | -0.422 | -0.411 | -1.15 | 11.4% (inactive) | -0.351 (inactive) | -1.8e-05 (inactive) | 0.00513 (inactive) | inactive | 28.8% (inactive)
3 | OCCOCCNc1ncnc2c1cnn2-c1ccc(Cl)cc1 | 578 | -11.9% (inactive) | -74.5% (inactive) | 181 | 0.588 | -0.286 | 0.737 | -4.59% (inactive) | -0.308 (inactive) | -2.8e-05 (inactive) | 0.00585 (inactive) | inactive | 26.1% (inactive)
4 | CN(C)CCNC(=O)C12CC3(C)CC(C)(CC(C)(C3)C1)C2 | 524 | -4.4% (inactive) | -34.6% (inactive) | 118 | -1.47 | 1.88 | -1.54 | -6.59% (inactive) | -0.465 (inactive) | -0.000122 (inactive) | 0.00507 (inactive) | inactive | -10.5% (inactive)
5 | FC(F)(F)c1cccc(-n2cccc2/C=N/n2cnnc2)c1 | 415 | -3.1% (inactive) | 39.9% (inactive) | 140 | -1.39 | 0.953 | 1.88 | -0.608% (inactive) | -0.438 (inactive) | -0.00012 (inactive) | 0.00494 (inactive) | inactive | 13.6% (inactive)
6 | CCCCc1[nH]c(=O)c(C#N)c2c1CSC(C)(C)C2 | 551 | 0.5% (inactive) | -122% (inactive) | 132 | 0.749 | 0.642 | -1.4 | 17.4% (inactive) | -0.482 (inactive) | -0.000112 (inactive) | 0.00497 (inactive) | inactive | 0.152% (inactive)
7 | CCCCN1C(=O)C(O)=C(C(C)=O)C1c1ccc(OC)cc1OC (stereo unspecified) | 479 | -4.2% (inactive) | -323% (inactive) | 189 | 0.403 | -0.372 | 1.98 | -7.28% (inactive) | -0.464 (inactive) | -4.3e-05 (inactive) | 0.00466 (inactive) | inactive | -3.96% (inactive)
8 | CCOC(=O)C(O)(C1C(=O)CC(C)(C)CC1=O)C(F)(F)F (stereo unspecified) | 681 | -12.6% (inactive) | -174% (inactive) | 160 | -0.979 | 0.326 | 3.57 | -9.53% (inactive) | -0.44 (inactive) | -4.6e-05 (inactive) | 0.00523 (inactive) | inactive | 3.71% (inactive)
9 | COc1cc(C2Nc3cccc4cccc(c34)N2)cc(OC)c1OC(C)=O | 498 | -3.5% (inactive) | -2.1% (inactive) | 85.3 | 0.65 | -1.19 | 0.407 | -2.59% (inactive) | -0.474 (inactive) | 7.8e-06 (inactive) | 0.00327 (inactive) | inactive | 17.1% (inactive)
10 | CCCCOc1ccc(C(=O)N2CCCC2C(=O)O)cc1 (stereo unspecified) | 675 | 2.7% (inactive) | 22.4% (inactive) | 146 | 0.371 | 0.251 | 0.422 | -13.3% (inactive) | -0.458 (inactive) | -4.7e-05 (inactive) | 0.00494 (inactive) | inactive | 7.22% (inactive)
11 | COCCn1c(SCc2c(F)cccc2Cl)nc2c1c(=O)[nH]c(=O)n2C | 654 | 3.4% (inactive) | -11.2% (inactive) | 115 | 1.7 | -2.3 | -0.397 | 40.7% (inactive) | -0.44 (inactive) | -5.5e-05 (inactive) | 0.00509 (inactive) | inactive | 15.2% (inactive)
12 | CCNC(=O)c1cc2c(=O)n3cccc(C)c3nc2n(CCc2ccccc2)c1=N | 643 | 8.2% (inactive) | -7.9% (inactive) | 106 | -0.692 | 0.0237 | -0.676 | 14.7% (inactive) | -0.0428 (inactive) | -1.8e-05 (inactive) | 0.00034 (inactive) | active; no signal in intestine only | 70.9% (active)
13 | Clc1ccc(-n2ncc3c(NCc4ccccn4)ncnc32)cc1 | 537 | -14.9% (inactive) | 6.6% (inactive) | 106 | -1.8 | 2.08 | -1.64 | 1.42% (inactive) | -0.374 (inactive) | 5.6e-06 (inactive) | 0.0062 (inactive) | inactive | 0.96% (inactive)
14 | O=C(CN1C2=NCCN2c2ccccc21)N1CCOCC1 | 629 | 11% (inactive) | -7.9% (inactive) | 115 | 0.036 | -0.429 | -0.703 | -7.67% (inactive) | -0.447 (inactive) | -4.9e-05 (inactive) | 0.00508 (inactive) | inactive | -8.14% (inactive)
15 | CCC(C)Nc1nc(OC)nc(N(C)C#N)n1 (stereo unspecified) | 675 | 7.6% (inactive) | -32.5% (inactive) | 130 | 0.721 | 0.541 | 0.135 | -9.53% (inactive) | -0.431 (inactive) | -5.5e-05 (inactive) | 0.00571 (inactive) | inactive | 3.27% (inactive)
16 | Nc1nnnn1/N=C/c1ccco1 | 510 | -4% (inactive) | -8.3% (inactive) | 90.4 | 0.476 | 0.245 | -0.718 | 11% (inactive) | -0.502 (inactive) | -4.9e-05 (inactive) | 0.00713 (inactive) | inactive | -6.14% (inactive)
17 | Cc1ccc(C(=O)NCCCNCCCNC(=O)c2ccc(C)nc2)cn1 | 393 | -2.8% (inactive) | -153% (inactive) | 151 | 0.349 | -0.364 | -0.725 | 3.56% (inactive) | -0.471 (inactive) | -8.7e-05 (inactive) | 0.00476 (inactive) | inactive | 0.875% (inactive)
18 | CN(C)c1ccc(NC(=O)c2sc(SCC(=O)Nc3nccs3)nc2N)cc1 | 700 | -11.3% (inactive) | 0.8% (inactive) | 179 | -1.08 | 1.63 | 0.495 | 1.98% (inactive) | -0.491 (inactive) | -9e-05 (inactive) | 0.00686 (inactive) | inactive | -7.49% (inactive)
19 | O=C(/C=N/O)NCCCN1CCOCC1 | 682 | -11.2% (inactive) | 3.2% (inactive) | 168 | -1.5 | -0.495 | 2.77 | -15.1% (inactive) | -0.477 (inactive) | -7.4e-05 (inactive) | 0.00666 (inactive) | inactive | 5.9% (inactive)
20 | COC(=O)C(NC(C)=O)(Nc1ccc(Br)cn1)C(F)(F)F (stereo unspecified) | 555 | 1.7% (inactive) | 54.1% (inactive) | 88.1 | -1.18 | 0.658 | 0.74 | -4.59% (inactive) | -0.471 (inactive) | 3.7e-06 (inactive) | 0.00445 (inactive) | inactive | 4.13% (inactive)
21 | Cc1cc(=O)oc(C)c1C(=O)NCC1CCCO1 (stereo unspecified) | 606 | 9.1% (inactive) | -24.6% (inactive) | 123 | 0.0605 | 0.0774 | 0.0396 | 5.35% (inactive) | -0.441 (inactive) | -4.3e-05 (inactive) | 0.00527 (inactive) | inactive | 5.07% (inactive)
22 | O=C(NCCCn1ccnc1)c1cccnc1 | 412 | -1% (inactive) | -143% (inactive) | 187 | -0.692 | 0.968 | -0.483 | 5.65% (inactive) | -0.459 (inactive) | -0.000144 (inactive) | 0.00592 (inactive) | inactive | 0.663% (inactive)
23 | CCOC(=O)c1[nH]c2ccc(F)cc2c1NC(=O)CCN1CCSCC1 | 617 | -1.1% (inactive) | -124% (inactive) | 130 | -0.422 | 0.0168 | 1.05 | 1.42% (inactive) | -0.455 (inactive) | -0.000125 (inactive) | 0.00431 (inactive) | inactive | -7.59% (inactive)
24 | COC(=O)C(C)Sc1nc2c(c(=O)n(C)c(=O)n2C)n1CCC(C)C (stereo unspecified) | 630 | 0.3% (inactive) | -5.5% (inactive) | 179 | 0.304 | -0.191 | -1.37 | 3.42% (inactive) | -0.42 (inactive) | -1.8e-05 (inactive) | 0.00499 (inactive) | inactive | 4.36% (inactive)
25 | Nc1nc2n(n1)C(c1cccs1)CC(c1ccc(Br)cc1)N2 (stereo unspecified) | 409 | -1% (inactive) | -13.7% (inactive) | 149 | -0.806 | 0.38 | 0.438 | 5.65% (inactive) | -0.443 (inactive) | -9.3e-05 (inactive) | 0.0057 (inactive) | inactive | 21.9% (inactive)
26 | CCC(=O)Nc1nc2ccccc2n1Cc1ccccc1C | 480 | -2.1% (inactive) | -158% (inactive) | 114 | 0.4 | 0.0083 | 0.265 | -3.97% (inactive) | -0.407 (inactive) | 1.4e-06 (inactive) | 0.00508 (inactive) | inactive | -13.6% (inactive)
27 | O=C(C(c1ccccc1)N1CCOCC1)N1CCOCC1 (stereo unspecified) | 733 | -13.6% (inactive) | -25.3% (inactive) | 159 | -0.0327 | 1.84 | -0.87 | -9.53% (inactive) | -0.431 (inactive) | -2.2e-05 (inactive) | 0.00553 (inactive) | inactive | -3.52% (inactive)
